# From PubChem BioAssay
# Pemphigus Ab inh: inhibitors of pemphigus antibody binding to DSG3, primary screen, biochemical, bead-based, flow cytometry, scFv-GFP; Desmoglein-3 (Homo sapiens), P32926; DSG3-coupled beads, scFv-anti-DSG3-GFP binding; stronger effect = lower value; binding (percent of control), % at 10 µM; 310,000 compounds, 0.48% hits; AID 588358, 2011;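 active = binding more than 3 SD below its plate's average and above zero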
# Target sequence (P32926 whole entry, looked up): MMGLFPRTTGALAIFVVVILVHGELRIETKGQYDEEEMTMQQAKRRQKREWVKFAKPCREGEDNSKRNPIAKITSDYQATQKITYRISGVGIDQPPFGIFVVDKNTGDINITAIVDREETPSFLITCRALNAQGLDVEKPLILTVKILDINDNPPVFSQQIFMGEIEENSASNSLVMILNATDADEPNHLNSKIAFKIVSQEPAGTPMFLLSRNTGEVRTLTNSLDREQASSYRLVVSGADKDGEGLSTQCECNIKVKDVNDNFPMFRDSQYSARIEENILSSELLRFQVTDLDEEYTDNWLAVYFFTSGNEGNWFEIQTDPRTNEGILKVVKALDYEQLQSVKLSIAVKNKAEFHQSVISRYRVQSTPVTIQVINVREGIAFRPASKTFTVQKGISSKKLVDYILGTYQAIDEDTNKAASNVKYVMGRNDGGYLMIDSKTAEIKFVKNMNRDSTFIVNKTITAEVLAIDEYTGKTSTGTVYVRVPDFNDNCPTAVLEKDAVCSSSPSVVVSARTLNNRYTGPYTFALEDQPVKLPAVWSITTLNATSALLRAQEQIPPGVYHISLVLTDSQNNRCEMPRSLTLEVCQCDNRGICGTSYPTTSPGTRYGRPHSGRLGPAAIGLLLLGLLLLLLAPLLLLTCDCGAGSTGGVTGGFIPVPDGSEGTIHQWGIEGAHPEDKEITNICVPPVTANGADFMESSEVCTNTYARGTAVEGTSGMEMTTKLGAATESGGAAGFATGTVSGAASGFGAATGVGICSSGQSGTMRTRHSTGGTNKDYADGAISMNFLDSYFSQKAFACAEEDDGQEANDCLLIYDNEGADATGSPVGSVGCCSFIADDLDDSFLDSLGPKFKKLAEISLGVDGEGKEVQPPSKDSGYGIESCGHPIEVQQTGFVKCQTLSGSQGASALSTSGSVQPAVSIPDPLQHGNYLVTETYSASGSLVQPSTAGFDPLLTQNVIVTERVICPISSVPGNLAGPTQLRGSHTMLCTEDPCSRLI
# Arrestin-AP2 inh: inhibitors of beta-arrestin/AP2 binding, primary screen, biochemical, GPCR trafficking, flow cytometry | FITC-arrestin peptide / GST-AP2 beads; AP2 beta2 appendage carries R879A mutation | inhibition, % at 10 µM | 340,000 compounds, 0.31% hits;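 active = inhibition above a set limit, near 3 SD of compounds lacking own fluorescence, cut at about 54% in these data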;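 note: plate controls were DMSO wells for no effect and 5 µM unlabelled arrestin peptide for full effect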
#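 Assay system: GST-AP2 R879A bound to glutathione beads, E. coli-expressed; Medium: PBS with 0.05% Tween 20 and 0.1% BSA; Also added: fluorescein-tagged arrestin peptide at 50 nM final; Timing: 12 min plus 1 h, RT; Measured by: flow cytometry, FL1 (488/535 nm); Evaluation: percent drop in bead-associated FITC signal.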
# Efflux pump inh: inhibitors of Candida efflux pumps in yeast, primary screen, S. cerevisiae, Nile Red, multiplex; S. cerevisiae Candida pump triplex; inhibition, % at 10 µM; 330,000 compounds, 0.44% hits;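 active = plate passing quality check with inhibition over a set limit, or well fluorescence over plate mean plus 4 SD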;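 note: Nile Red retained in pooled yeast measured as flow cytometry median fluorescence; 0% = buffer negative control and 100% = Enniatin B positive control; higher means more Nile Red kept so more efflux inhibition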
# Neddylation inh: inhibitors of cullin neddylation, primary screen, biochemical, TR-FRET, uHTS, NAE and Ubc12; 360,000 compounds, 0.58% hits; NEDD8-conjugating enzyme Ubc12 (Homo sapiens) + NEDD8-activating enzyme E1 regulatory …; inhibition, % at 25 µM; AID 651699, 2012; in the data active = inhibition above about 36%
# Neddyl inh conf: blockade of NEDD8 conjugation to cullin – biochemical, TR-FRET, single concentration, confirmation; shares compounds with Neddylation inh; TR-FRET cullin neddylation biochemical assay; calls only at 25 µM; 1,800 compounds, 13% hits; AID 652217, 2013; in the data active = inhibition above about 40%;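 note: neddylation substrate is the cullin 1 ring ligase complex with SKP2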
# Active calls of the source: *; i = inactive; nt = no result shown; + = active, no number. Compounds with a hit are over-represented: about 1.7% of the library has one in this group of screens.
SMILES,Pemphigus Ab inh,Arrestin-AP2 inh,Efflux pump inh,Neddylation inh,Neddyl inh conf
c1ccc(-c2oc3ncnc(NCCCN4CCOCC4)c3c2-c2ccccc2)cc1,104,11,0,52*,+
CCC(=O)N1CCc2cc(S(=O)(=O)N3CCN(c4cc(C)ccc4C)CC3)ccc21,108,-1,0,1,nt
CCCCn1c2nc3ccccc3nc2c2c(=O)n(-c3ccccc3)cnc21,78,14,0,47*,i
O=C(Nc1ccc(Br)cc1)C(c1ccccc1)c1ccccc1,104,5,0,-9,nt
O=C1N/C(=C/c2cccn2-c2ccccc2)C(=O)N1Cc1ccccc1F,99,9,0,38*,i
CCOc1ccc(S(=O)(=O)NCC(=O)NC2CCCCC2)cc1,105,-1,0,1,nt
COc1ccc(S(=O)(=O)N2CC(C)N(C(=O)N(C)C)C2C(C)C)cc1 (centres undefined),106,-3,0,11,nt
COc1cccc(NC(=S)N/N=C2\CC(C)(C)Oc3ccc(O)cc32)c1,88,6,0,43*,i
CC(=O)NCC1CCCN(Cc2cn(-c3ccccc3F)nc2-c2cc(C)sc2C)C1 (centres undefined),97,-25,0,0,nt
Clc1ccccc1Cc1noc(CN2CCN(Cc3ccccn3)CC2)n1,100,3,0,2,nt
Cc1ccc(C2NC(=O)c3c(sc4c3CCN(C)C4)N2)o1 (centres undefined),102,25,0,43*,i
C/C(=N/NC(=O)Nc1ccccc1)c1ccc(C)cc1,79,6,0,3,nt
NS(=O)(=O)c1cccc(Nc2nc3ccccc3nc2NS(=O)(=O)c2ccc(Cl)cc2)c1,133,-14,0,39*,+
COc1ccccc1Nc1nc(-c2c(C)nc3ncccn23)cs1,102,36,nt,1,nt
CCOc1ccc(C2NC(=O)c3ccccc3O2)cc1OCC (centres undefined),117,10,0,41*,i
O=C(NC1CCCC1)c1cc2nc(-c3ccco3)cc(C(F)(F)F)n2n1,113,13,0,55*,i
O=C(NCCS(=O)(=O)N1CCN(c2ccccc2)CC1)c1cccc(F)c1,93,0,0,0,nt
CC(=O)Nc1cccc(N/C=C(\C=O)c2nc3ccccc3o2)c1,124,1,0,55*,i
Cc1cc(C(=O)NCc2ccccc2)c(=O)[nH]c1C,98,6,0,53*,+
CCOc1ccc(OCCC(=O)OC(C)C(=O)Nc2ccc(C(C)=O)cc2)cc1 (centres undefined),114,-2,0,6,nt
COc1ccc(-c2cc(C(=O)OCC(=O)NC3CC3)c3ccccc3n2)cc1,90,4,0,56*,nt
O=C(c1ccco1)N1N=C(c2cccs2)CC1c1ccc(F)cc1 (centres undefined),97,0,0,46*,i
CCOC(=O)C1CC(=NO)c2ccc(OC)c(OC)c2C1 (centres undefined),109,nt,nt,40*,i
CCOc1ccccc1NC(=O)CSc1nc2nc(-c3cccs3)cc(C(F)(F)F)c2c(=O)[nH]1,100,4,0,33,nt
CCn1cc(C(=O)N[C@H](C(=O)O)C(C)C)c(=O)c2cc3c(cc21)OCO3,100,-11,0,29,nt
SMILES,Pemphigus Ab inh,Arrestin-AP2 inh,Efflux pump inh,Neddylation inh,Neddyl inh conf
COc1ccc2oc(C(=O)OCC(=O)NC3CCCC3)c(C)c2c1,103,26,0,nt,nt
Cc1cccc2cc(C#N)c(SCC(=O)N3CC(=O)Nc4ccccc43)nc12,101,38,0,i,nt
CC(C)CC(=O)Nc1ccc2oc(-c3cccnc3)nc2c1,97,-1,0,nt,nt
COc1cc(F)ccc1-c1cc(C(=O)Nc2ccc(NC(C)=O)cc2)[nH]n1,nt,nt,nt,54*,+
CCCCN(CC)CCCNC(=O)c1cc2c(-c3ccc(OC)c(OC)c3)nn(C)c2s1,122,-2,0,53*,i
CSc1cc(-c2ccccc2)[nH]c(=O)c1C#N,104,4,0,19,nt
COc1ccc(CCNCC2C(Oc3ccc(Cl)cc3)C(=O)N2c2ccccc2C)cc1OC (centres undefined),104,1,0,11,nt
COc1ccc(C(CC(=O)N2CCCCC2)c2c(OC)cc(OC)c3ccc(=O)oc23)cc1 (centres undefined),104,2,nt,47*,+
COc1ccccc1NC(=O)C1=C(C)N(c2ccccc2)C(=S)NC1c1cccc(C(F)(F)F)c1 (centres undefined),102,3,0,-168,nt
COC(=O)c1cc(NC(=O)CN(c2ccc3c(c2)OCO3)S(C)(=O)=O)ccc1Cl,110,-6,0,-4,nt
CC(Oc1ccc(F)cc1)C(=O)Nc1cc(C(F)(F)F)ccc1-n1cncn1 (centres undefined),102,0,0,5,nt
CCNC(=O)Nc1ccc(-n2nc(C)c(C(=O)OCC)c2C)nc1,106,8,0,3,nt
Cc1cn(-c2cccnc2)c(C)c1CNC[C@H]1O[C@@H](n2cnc3c(N)ncnc32)[C@H](O)[C@@H]1O,95,-3,0,75*,i
COc1ccc(CCNC(=O)C2CCN(S(=O)(=O)N3CCCCC3)CC2)cc1OC,102,-6,0,-1,nt
Cc1ccc2oc(-c3ccc(NC(=O)CC(C)C)cc3)nc2c1,-15*,6,0,nt,nt
CCCCN(CC)CCCNC(=O)c1cc2c(=O)n(C)c3ccccc3c2n1C,112,-5,-1,43*,i
CCOC(=O)c1sc2c(c1C)c(=O)n(Cc1ccccc1)c(=O)n2CCN(C)C,118,-22,0,-90,nt
NS(=O)(=O)c1ccc(NC(=S)N2CCN(Cc3ccc(Cl)c(Cl)c3)CC2)cc1,nt,10,0,-4,nt
O=C(Cc1cccs1)N1CCN(S(=O)(=O)c2ccc(F)c(F)c2)CC1,nt,2,0,-17,nt
CCc1ccc(S(=O)(=O)Nc2c(NC3CCCCC3)c3ccccc3oc2=O)cc1,nt,-2,0,43*,+
CCOC(=O)c1c(NC(=O)COC(=O)c2nccnc2N)sc(C(=O)N(C)C)c1C,91,32,0,45*,i
O=C1Nc2ccccc2/C1=N\N=C\C1=C(N2CCOCC2)C(=C\c2ccccc2)/CC1,80*,-1,-3,-14,nt
CCNS(=O)(=O)c1ccc(C(=O)OCc2cc(=O)oc3cc(OC)ccc23)cc1,116,-1,0,-119,nt
S=c1[nH]nc(-c2ccccc2)n1Cc1ccccc1,104,4,0,11,nt
COc1ccc(Cl)cc1NC(=O)Cn1nnc(C(=O)NCc2ccc3c(c2)OCO3)c1N,98,-1,0,69*,i
Cc1cc(-c2ccccc2)c2nncn2n1,102,14,0,40*,+
